Laboratory results reported in ChEMBL document CHEMBL1140527, “Synthesis and antimicrobial activity of some novel nucleoside analogues of adenosine and 1,3-dideazaadenosine” (2007).
Values after ≈ are worked out from the molar mass of the structure shown.

Tests used:
Assay type in all cases: functional
[1] = system: Candida albicans; assay: Antifungal activity against Candida albicans by disc diffusion method
Outline: (§1)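 Fungi were screened first by disc diffusion on corn meal agar, with M-3 broth susceptibility test medium. MIC was then determined by broth dilution.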

[2] = system: Cryptococcus neoformans; assay: Antifungal activity against Cryptococcus neoformans by disc diffusion method; outline: as §1
[3] = system: Talaromyces marneffei; assay: Antifungal activity against Penicillium marneffei by disc diffusion method; outline: as §1
[4] = system: Aspergillus fumigatus; assay: Antifungal activity against Aspergillus fumigatus by disc diffusion method; outline: as §1
[5] = system: Mucor; assay: Antifungal activity against Mucor sp. by disc diffusion method; outline: as §1
[6] = system: Streptococcus; assay: Antibacterial activity against Streptococcus group D after 18 to 24 hrs by disc diffusion method
Outline: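 Kirby-Bauer disc diffusion: sterile 6 mm filter-paper discs impregnated with compound at 1.5, 1.1, 0.57, 0.28, 0.14 and 0.07 per mL. Discs showing zones were followed by broth dilution: doubling dilutions in 50% DMSO–H2O, inoculum to 0.5 McFarland, 37 °C for 18–24 h. MIC was the lowest dilution preventing visible turbidity. The initial solution (12.5% DMSO) was not scored.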

| SMILES | MIC [1] | MIC [2] | MIC [3] | MIC [4] | MIC [5] | MIC [6] |
| --- | --- | --- | --- | --- | --- | --- |
| OC(Cn1cncn1)(Cn1cncn1)c1ccc(F)cc1F [FLUCONAZOLE] | 0.52 µM (≈ 0.159 µg/mL) | 0.52 µM (≈ 0.159 µg/mL) | 0.52 µM (≈ 0.159 µg/mL) | 0.52 µM (≈ 0.159 µg/mL) | 0.52 µM (≈ 0.159 µg/mL) | – |
| CN[C@H](CC(C)C)C(=O)N[C@H]1C(=O)N[C@@H](CC(N)=O)C(=O)N[C@H]2C(=O)N[C@H]3C(=O)N[C@H](C(=O)N[C@H](C(=O)O)c4cc(O)cc(O)c4-c4cc3ccc4O)[C@H](O)c3ccc(c(Cl)c3)Oc3cc2cc(c3O[C@@H]2O[C@H](CO)[C@@H](O)[C@H](O)[C@H]2O[C@H]2C[C@](C)(N)[C@H](O)[C@H](C)O2)Oc2ccc(cc2Cl)[C@H]1O [VANCOMYCIN] | – | – | – | – | – | 0.78 µM (≈ 1.13 µg/mL) |
| CCOC(=O)CCSC[C@H]1O[C@@H](n2cnc3c(N)cccc32)[C@H](O)[C@@H]1O | 0.38 µM (≈ 0.145 µg/mL) | 0.38 µM (≈ 0.145 µg/mL) | 0.38 µM (≈ 0.145 µg/mL) | 0.38 µM (≈ 0.145 µg/mL) | 0.38 µM (≈ 0.145 µg/mL) | 0.19 µM (≈ 0.0725 µg/mL) |
| Nc1ncnc2c1ncn2[C@@H]1O[C@H](CSCCC(=O)O)[C@@H](O)[C@H]1O | 1.5 µM (≈ 0.533 µg/mL) | 1.5 µM (≈ 0.533 µg/mL) | 1.5 µM (≈ 0.533 µg/mL) | 1.5 µM (≈ 0.533 µg/mL) | 1.5 µM (≈ 0.533 µg/mL) | 0.755 µM (≈ 0.268 µg/mL) |
| C=CCSC[C@H]1O[C@@H](n2c(CC)nc3c([N+](=O)[O-])cccc32)[C@H](O)[C@@H]1O | 2 µM (≈ 0.759 µg/mL) | 2 µM (≈ 0.759 µg/mL) | 2 µM (≈ 0.759 µg/mL) | 2 µM (≈ 0.759 µg/mL) | 2 µM (≈ 0.759 µg/mL) | – |
| Nc1cccc2c1ncn2[C@@H]1O[C@H](CSCCC(=O)O)[C@@H](O)[C@H]1O | 0.75 µM (≈ 0.265 µg/mL) | 0.75 µM (≈ 0.265 µg/mL) | 0.75 µM (≈ 0.265 µg/mL) | 0.75 µM (≈ 0.265 µg/mL) | 0.75 µM (≈ 0.265 µg/mL) | 0.38 µM (≈ 0.134 µg/mL) |
| C=CCSC[C@H]1O[C@@H](n2cnc3c([N+](=O)[O-])cccc32)[C@H](O)[C@@H]1O | 0.38 µM (≈ 0.134 µg/mL) | 0.38 µM (≈ 0.134 µg/mL) | 0.38 µM (≈ 0.134 µg/mL) | 0.38 µM (≈ 0.134 µg/mL) | 0.38 µM (≈ 0.134 µg/mL) | 1.25 µM (≈ 0.439 µg/mL) |
| Clc1ccc(COC(Cn2ccnc2)c2ccc(Cl)cc2Cl)c(Cl)c1 (stereo not given) [MICONAZOLE] | 0.77 µM (≈ 0.32 µg/mL) | 0.77 µM (≈ 0.32 µg/mL) | 0.77 µM (≈ 0.32 µg/mL) | 0.77 µM (≈ 0.32 µg/mL) | 0.77 µM (≈ 0.32 µg/mL) | – |
